The species named for test [1] is Mustela putorius furo. In words: Peak isometric tension during the basic stimulus trains (S1) during control and compound induced tension, expressed as percent control. Format: functional. The procedure, abridged:
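Same preparation: buffer pH 7.3, 5% CO2/95% O2, 37 °C, timolol 0.1 mM, 3 msec constant-current stimulation. Isometric force was recorded, and peak tension was taken during the basic S1 stimulus trains. Readings were made at steady state, about 15 min after each concentration. The change is expressed as percent of control.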

Test [2] is filed under the species Mustela putorius furo. In words: Dose required to produce 20% increase in effective refractory period in male ferret. The class given is functional. The essentials:
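Isolated tissue in buffer (mM: KCl 4, MgCl2 1.0, NaHCO3 25, KH2PO4 1.2, CaCl2 2, dextrose 11), pH 7.3, gassed 5% CO2/95% O2, 37 °C. Timolol 0.1 mM present. Stimulated with 3 msec constant-current pulses. Duplicate control readings, then each concentration read at steady state (~15 min). EC20 is the mean dose giving a 20% rise in ERP, in μM.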

SMILES strings stand for the structures.

On to `O=C(c1ccc([N+](=O)[O-])cc1)N1CCN(C(=O)c2ccc([N+](=O)[O-])cc2)CC1`, for which the Tension in the test filed under Mustela putorius furo [1] is -6%. Besides, in the test filed under Mustela putorius furo [2], the EC20 worked out at 7000 nM.

In the case of `O=[N+]([O-])c1ccc(CCN2CCN(S(=O)(=O)c3ccc([N+](=O)[O-])cc3)CC2)cc1`, the Tension in the test listed under Mustela putorius furo [1] is reported as -24%. The molecule further had an EC20 in the test listed under Mustela putorius furo [2] of 1000 nM.

In the case of `O=C(c1ccc([N+](=O)[O-])cc1)N1CCN(Cc2ccc([N+](=O)[O-])cc2)CC1`, the Tension in the test filed under Mustela putorius furo [1] is -44%. The same molecule gave an EC20 in the test listed under Mustela putorius furo [2] of 3500 nM.

As to `O=[N+]([O-])c1ccc(CCN2CCN(c3ccc([N+](=O)[O-])cn3)CC2)cc1`, the Tension in the test listed under Mustela putorius furo [1] is reported as -21%. Further, the EC20 in the test listed under Mustela putorius furo [2] was determined as 1300 nM.

As for `O=C(c1ccc([N+](=O)[O-])cc1)N1CCN(CCc2ccc([N+](=O)[O-])cc2)CC1`, the Tension in the test listed under Mustela putorius furo [1] is on record as -3%. The EC20 in the test filed under Mustela putorius furo [2] worked out at 3 nM.

With `O=[N+]([O-])c1ccc(OCCN2CCN(c3ccc([N+](=O)[O-])cc3)CC2)cc1`, in the test filed under Mustela putorius furo [1], the Tension is -27%. Moreover, in the test filed under Mustela putorius furo [2], the EC20 worked out at 350 nM.

As for `O=C(c1ccc(Cl)cc1)C1CCN(CCc2ccc([N+](=O)[O-])cc2)CC1`, the Tension in the test listed under Mustela putorius furo [1] is given as -4%. In the test listed under Mustela putorius furo [2], this molecule displayed an EC20 of 300 nM.

Regarding `Nc1ccc(OCCN2CCN(c3ccc(N)cc3)CC2)cc1`, in the test filed under Mustela putorius furo [1], the Tension is given as -43%. Moreover, the EC20 in the test filed under Mustela putorius furo [2] was greater than 100000 nM.

On to `O=C(c1ccc([N+](=O)[O-])cc1)N1CCN(CCc2ccccc2)CC1`, for which the Tension in the test filed under Mustela putorius furo [1] is recorded as -8%. In the test listed under Mustela putorius furo [2], this molecule displayed an EC20 of 160 nM.

Consider `Nc1ccc(CCN2CCC(c3ccc(N)cc3)CC2)cc1`, for which the Tension in the test filed under Mustela putorius furo [1] is recorded as 15%. The molecule also returned an EC20 in the test listed under Mustela putorius furo [2] of 2000 nM.

`CC(C)NCC(O)c1ccc(NS(C)(=O)=O)cc1` (centres undefined) [SOTALOL]: the Tension in the test listed under Mustela putorius furo [1] is -13%. The same molecule had an EC20 in the test filed under Mustela putorius furo [2] of 3500 nM.

In the case of `CS(=O)(=O)Nc1ccc(CCN2CCN(C(=O)c3ccc(NS(C)(=O)=O)cc3)CC2)cc1`, in the test filed under Mustela putorius furo [1], the Tension turned out to be 1%. For the same molecule, the 20% effect concentration (EC20) in the test filed under Mustela putorius furo [2] worked out at 2000 nM.

On to `O=C(CN1CCN(C(=O)c2ccc([N+](=O)[O-])cc2)CC1)Nc1ccc([N+](=O)[O-])cc1`, for which the Tension in the test listed under Mustela putorius furo [1] is recorded as 5%. This molecule also displayed an EC20 in the test filed under Mustela putorius furo [2] of 35 nM.

`O=[N+]([O-])c1ccc(CCN2CCN(c3ccncc3)CC2)cc1`: the Tension in the test filed under Mustela putorius furo [1] is listed as 8%. Besides, the concentration for an effect of 20% (EC20) in the test filed under Mustela putorius furo [2] amounted to 30 nM.

In the case of `O=C(c1ccccc1)N1CCN(CCc2ccc([N+](=O)[O-])cc2)CC1`, the Tension in the test filed under Mustela putorius furo [1] was -7%. In the test listed under Mustela putorius furo [2], this molecule registered an EC20 of 140 nM.

For the molecule `CS(=O)(=O)Nc1ccc(CCN2CCN(c3ccncc3)CC2)cc1`, in the test listed under Mustela putorius furo [1], the Tension is listed as 2%. This molecule also displayed an EC20 in the test listed under Mustela putorius furo [2] of 220 nM.

As for `CS(=O)(=O)Nc1ccc(C(=O)N2CCN(CCc3ccccc3)CC2)cc1`, in the test listed under Mustela putorius furo [1], the Tension was 5%. The molecule further registered an EC20 in the test listed under Mustela putorius furo [2] of 680 nM.

As for `O=C(c1ccc([N+](=O)[O-])o1)N1CCN(CCc2ccc([N+](=O)[O-])cc2)CC1`, in the test listed under Mustela putorius furo [1], the Tension was -2%. This molecule also registered an EC20 in the test listed under Mustela putorius furo [2] of 140 nM.

`O=C(c1cccc([N+](=O)[O-])c1)N1CCN(CCc2ccc([N+](=O)[O-])cc2)CC1`: the Tension in the test filed under Mustela putorius furo [1] is recorded as -7%. Besides, the EC20 in the test filed under Mustela putorius furo [2] was 270 nM.

As for `Cc1cccc(CCN2CCC(C(=O)c3ccc(NS(C)(=O)=O)cc3)CC2)n1`, the Tension in the test listed under Mustela putorius furo [1] amounted to 9%. The molecule further registered a 20% effect concentration (EC20) in the test filed under Mustela putorius furo [2] of 20 nM.

As to `CN(CCOc1ccc(NS(C)(=O)=O)cc1)CCc1ccc(NS(C)(=O)=O)cc1` [DOFETILIDE], in the test listed under Mustela putorius furo [1], the Tension stood at 5%. In the test listed under Mustela putorius furo [2], this molecule gave an EC20 of 15 nM.

Turning to `CS(=O)(=O)Nc1ccc(C(=O)N2CCN(CCc3ccc([N+](=O)[O-])cc3)CC2)cc1`, the Tension in the test filed under Mustela putorius furo [1] turned out to be 1%. In addition, the EC20 in the test listed under Mustela putorius furo [2] came out at 60 nM.

Take `CS(=O)(=O)Nc1ccc(CCN2CCN(C(=O)c3ccc([N+](=O)[O-])cc3)CC2)cc1`: in the test filed under Mustela putorius furo [1], the Tension turned out to be 13%. In addition, in the test listed under Mustela putorius furo [2], the EC20 came to 160 nM.

Take `O=C(c1ccc([N+](=O)[O-])cc1)N1CCN(CCc2ccc([N+](=O)[O-])s2)CC1`: in the test listed under Mustela putorius furo [1], the Tension was -17%. In the test listed under Mustela putorius furo [2], this molecule returned an EC20 of 10 nM.

Take `O=C(c1ccncc1)N1CCN(CCc2ccc([N+](=O)[O-])cc2)CC1`: the Tension in the test filed under Mustela putorius furo [1] turned out to be 19%. Also, in the test filed under Mustela putorius furo [2], the EC20 is 1000 nM.

As for `O=[N+]([O-])c1ccc(CCN2CCN(c3ccc([N+](=O)[O-])cc3)CC2)cc1`, the Tension in the test listed under Mustela putorius furo [1] is 5%. Moreover, the EC20 in the test listed under Mustela putorius furo [2] was found to be 30 nM.

As for `CS(=O)(=O)Nc1ccc(OCCN2CCN(C(=O)c3ccc(NS(C)(=O)=O)cc3)CC2)cc1`, the Tension in the test listed under Mustela putorius furo [1] is given as -13%. Besides, in the test filed under Mustela putorius furo [2], the EC20 is 15000 nM.

Regarding `O=[N+]([O-])c1ccc(N2CCN(CCc3ccccc3)CC2)cc1`, the Tension in the test listed under Mustela putorius furo [1] is given as -6%. Further, the EC20 in the test filed under Mustela putorius furo [2] came out at 500 nM.

As for `O=C(c1ccc([N+](=O)[O-])s1)N1CCN(CCc2ccc([N+](=O)[O-])cc2)CC1`, the Tension in the test listed under Mustela putorius furo [1] is 0%. This molecule displayed an EC20 in the test filed under Mustela putorius furo [2] of 12 nM.

For `Nc1ccc(CCN2CCN(C(=O)c3ccc([N+](=O)[O-])cc3)CC2)cc1`, the Tension in the test listed under Mustela putorius furo [1] is recorded as -14%. In the test listed under Mustela putorius furo [2], this molecule gave an EC20 of 1400 nM.

On to `O=C(c1ccc([N+](=O)[O-])cc1)N1CCN(CCOc2ccc([N+](=O)[O-])cc2)CC1`, for which the Tension in the test listed under Mustela putorius furo [1] turned out to be 0%. In the test filed under Mustela putorius furo [2], the EC20 is 60 nM.

In the case of `O=[N+]([O-])c1ccc(CCN2CCC(c3ccc([N+](=O)[O-])cc3)CC2)cc1`, in the test filed under Mustela putorius furo [1], the Tension is on record as 0%. For the same molecule, the EC20 in the test listed under Mustela putorius furo [2] came to 300 nM.

As to `CS(=O)(=O)Nc1ccc(C(=O)N2CCN(CCOc3ccc(N(S(C)(=O)=O)S(C)(=O)=O)cc3)CC2)cc1`, in the test filed under Mustela putorius furo [1], the Tension is reported as -14%. This molecule also showed an EC20 in the test listed under Mustela putorius furo [2] of 25000 nM.

For `Nc1ccc(CCN2CCN(c3ccncc3)CC2)cc1`, in the test filed under Mustela putorius furo [1], the Tension amounted to 9%. In addition, the EC20 in the test filed under Mustela putorius furo [2] came out at 15000 nM.

Regarding `O=C(c1ccc([N+](=O)[O-])cc1)N1CCNCC1`, the Tension in the test listed under Mustela putorius furo [1] is listed as -33%. The molecule further displayed an EC20 in the test listed under Mustela putorius furo [2] of 20000 nM.

Take `O=[N+]([O-])c1ccc(CCN2CCN(c3ccccc3)CC2)cc1`: the Tension in the test filed under Mustela putorius furo [1] is recorded as 10%. The EC20 in the test listed under Mustela putorius furo [2] came to 800 nM.

As for `Nc1ccc(CCN2CCN(c3ccc(N)cc3)CC2)cc1`, the Tension in the test listed under Mustela putorius furo [1] was -53%. In the test filed under Mustela putorius furo [2], this molecule displayed a 20% effect concentration (EC20) greater than 100000 nM.

By EC20 is commonly meant the point of the concentration-response curve where the effect stands at 20%. Low values mean greater potency, high ones weaker potency.

The record behind these values is ChEMBL document CHEMBL1133365, “Synthesis and class III type antiarrhythmic activity of 4-aroyl (and aryl)-l-aralkylpiperazines” (2000).
